Test results: ChEMBL document CHEMBL5058577, “EUbOPEN Chemogenomics Library 2 (Multiplex)” (2022)

Tested on: U2OS
Assay: Multiplex assay against U2OS
Type: toxicity, cell-based
Settings: human
Procedure, shortened: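 Tubulin, mitochondrial-mass and membrane-permeability phenotypes are per cents of healthy-nucleus cells. Cells were gated by CellPathfinder machine learning into Hoechst high-intensity objects or normal cells, normal cells into healthy, pyknosed or fragmented nuclei, and pyknosed cells into mitotic or apoptotic. Before that, live cells stained at seeding with Hoechst33342, BioTracker Green Microtubule Cytoskeleton Dye, MitoTracker Red and Annexin V Alexa Fluor 680 were imaged on a CQ1 microscope at 37°C and 5% CO2 after compound addition.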

[1] = 12 h, 1 µM, compound concentration 1 uM, replicate 1
[2] = 12 h, 1 µM, compound concentration 1 uM, replicate 2
[3] = 12 h, 10 µM, compound concentration 10 uM, replicate 1
[4] = 12 h, 10 µM, compound concentration 10 uM, replicate 2
[5] = 24 h, 1 µM, compound concentration 1 uM, replicate 1
[6] = 24 h, 1 µM, compound concentration 1 uM, replicate 2
[7] = 24 h, 10 µM, compound concentration 10 uM, replicate 1
[8] = 24 h, 10 µM, compound concentration 10 uM, replicate 2
[9] = 48 h, 1 µM, compound concentration 1 uM, replicate 1
[10] = 48 h, 1 µM, compound concentration 1 uM, replicate 2
[11] = 48 h, 10 µM, compound concentration 10 uM, replicate 1
[12] = 48 h, 10 µM, compound concentration 10 uM, replicate 2

Cc1cnc(-c2cc(N3CCN(C(=O)CCS(C)(=O)=O)CC3)ncc2Cl)c(C)c1
Population Apoptotic (%) [1]: 86%
Population Fragmented Nuclei (%) [1]: 37%
Population Healthy Nuclei (%) [1]: 54%
Population Hoechst High Intensity Objects (%) [1]: 2%
Population Membrane Permeable-Phenotype (%) [1]: 10%
Population Mitochondria Different-Phenotype (%) [1]: 1%
Population Mitotic Cells (%) [1]: 13%
Population Normal (%) [1]: 97%
Population Pyknosed Nuclei (%) [1]: 8%
Population Tubulin-Different-Phenotype (%) [1]: 2%
Total Cell Count [1]: 183
Population Apoptotic (%) [2]: 100%
Population Fragmented Nuclei (%) [2]: 18%
Population Healthy Nuclei (%) [2]: 73%
Population Hoechst High Intensity Objects (%) [2]: 1%
Population Mitochondria Different-Phenotype (%) [2]: 7%
Population Mitotic Cells (%) [2]: 0%
Population Normal (%) [2]: 98%
Population Tubulin-Different-Phenotype (%) [2]: 7%
Total Cell Count [2]: 111
Population Apoptotic (%) [3]: 85%
Population Fragmented Nuclei (%) [3]: 24%
Population Healthy Nuclei (%) [3]: 67%
Population Hoechst High Intensity Objects (%) [3]: 1%
Population Membrane Permeable-Phenotype (%) [3]: 4%
Population Mitochondria Different-Phenotype (%) [3]: 3%
Population Mitotic Cells (%) [3]: 14%
Population Normal (%) [3]: 98%
Population Pyknosed Nuclei (%) [3]: 8%
Population Tubulin-Different-Phenotype (%) [3]: 1%
Total Cell Count [3]: 258
Population Apoptotic (%) [4]: 75%
Population Fragmented Nuclei (%) [4]: 17%
Population Healthy Nuclei (%) [4]: 73%
Population Membrane Permeable-Phenotype (%) [4]: 20%
Population Mitochondria Different-Phenotype (%) [4]: 7%
Population Mitotic Cells (%) [4]: 25%
Population Pyknosed Nuclei (%) [4]: 9%
Population Tubulin-Different-Phenotype (%) [4]: 15%
Total Cell Count [4]: 88
Population Apoptotic (%) [5]: 80%
Population Fragmented Nuclei (%) [5]: 30%
Population Healthy Nuclei (%) [5]: 62%
Population Hoechst High Intensity Objects (%) [5]: 2%
Population Membrane Permeable-Phenotype (%) [5]: 5%
Population Mitochondria Different-Phenotype (%) [5]: 3%
Population Mitotic Cells (%) [5]: 20%
Population Normal (%) [5]: 97%
Population Pyknosed Nuclei (%) [5]: 6%
Population Tubulin-Different-Phenotype (%) [5]: 2%
Total Cell Count [5]: 220
Population Apoptotic (%) [6]: 90%
Population Fragmented Nuclei (%) [6]: 17%
Population Healthy Nuclei (%) [6]: 75%
Population Membrane Permeable-Phenotype (%) [6]: 8%
Population Mitochondria Different-Phenotype (%) [6]: 5%
Population Mitotic Cells (%) [6]: 10%
Population Pyknosed Nuclei (%) [6]: 7%
Population Tubulin-Different-Phenotype (%) [6]: 8%
Total Cell Count [6]: 136
Population Apoptotic (%) [7]: 80%
Population Fragmented Nuclei (%) [7]: 20%
Population Healthy Nuclei (%) [7]: 74%
Population Hoechst High Intensity Objects (%) [7]: 2%
Population Membrane Permeable-Phenotype (%) [7]: 4%
Population Mitochondria Different-Phenotype (%) [7]: 2%
Population Mitotic Cells (%) [7]: 20%
Population Normal (%) [7]: 97%
Population Pyknosed Nuclei (%) [7]: 4%
Population Tubulin-Different-Phenotype (%) [7]: 0%
Total Cell Count [7]: 309
Population Apoptotic (%) [8]: 85%
Population Fragmented Nuclei (%) [8]: 21%
Population Healthy Nuclei (%) [8]: 64%
Population Hoechst High Intensity Objects (%) [8]: 0%
Population Membrane Permeable-Phenotype (%) [8]: 18%
Population Mitochondria Different-Phenotype (%) [8]: 1%
Population Mitotic Cells (%) [8]: 14%
Population Normal (%) [8]: 99%
Population Pyknosed Nuclei (%) [8]: 13%
Population Tubulin-Different-Phenotype (%) [8]: 7%
Total Cell Count [8]: 103
Population Apoptotic (%) [9]: 78%
Population Fragmented Nuclei (%) [9]: 29%
Population Healthy Nuclei (%) [9]: 63%
Population Hoechst High Intensity Objects (%) [9]: 0%
Population Membrane Permeable-Phenotype (%) [9]: 3%
Population Mitochondria Different-Phenotype (%) [9]: 2%
Population Mitotic Cells (%) [9]: 21%
Population Normal (%) [9]: 99%
Population Pyknosed Nuclei (%) [9]: 7%
Population Tubulin-Different-Phenotype (%) [9]: 1%
Total Cell Count [9]: 325
Population Apoptotic (%) [10]: 95%
Population Fragmented Nuclei (%) [10]: 15%
Population Healthy Nuclei (%) [10]: 73%
Population Hoechst High Intensity Objects (%) [10]: 1%
Population Membrane Permeable-Phenotype (%) [10]: 4%
Population Mitochondria Different-Phenotype (%) [10]: 5%
Population Mitotic Cells (%) [10]: 5%
Population Normal (%) [10]: 98%
Population Pyknosed Nuclei (%) [10]: 10%
Population Tubulin-Different-Phenotype (%) [10]: 3%
Total Cell Count [10]: 184
Population Apoptotic (%) [11]: 94%
Population Fragmented Nuclei (%) [11]: 11%
Population Healthy Nuclei (%) [11]: 80%
Population Hoechst High Intensity Objects (%) [11]: 1%
Population Membrane Permeable-Phenotype (%) [11]: 4%
Population Mitochondria Different-Phenotype (%) [11]: 2%
Population Mitotic Cells (%) [11]: 5%
Population Normal (%) [11]: 98%
Population Pyknosed Nuclei (%) [11]: 7%
Population Tubulin-Different-Phenotype (%) [11]: 2%
Total Cell Count [11]: 485
Population Apoptotic (%) [12]: 100%
Population Fragmented Nuclei (%) [12]: 22%
Population Healthy Nuclei (%) [12]: 71%
Population Hoechst High Intensity Objects (%) [12]: 3%
Population Membrane Permeable-Phenotype (%) [12]: 13%
Population Mitochondria Different-Phenotype (%) [12]: 7%
Population Mitotic Cells (%) [12]: 0%
Population Normal (%) [12]: 96%
Population Pyknosed Nuclei (%) [12]: 5%
Population Tubulin-Different-Phenotype (%) [12]: 7%
Total Cell Count [12]: 141
